Measurements published in ChEMBL document CHEMBL1641558, “A novel series of potent and selective EP(4) receptor ligands: facile modulation of agonism and antagonism” (Bioorg Med Chem Lett, 2011).

Columns and labels:
[1] = target: T1, Prostaglandin E2 receptor EP4 subtype (Homo sapiens, UniProt P35408); experiment: Displacement of [3H]PGE2 from human prostanoid EP4 receptor expressed in HEK293-EBNA cells after 60 mins by scintillation counting; format: cell-based
Homo sapiens [2] = species: Homo sapiens; experiment: Selectivity ratio of Ki for human prostanoid TP receptor to Ki for human prostanoid EP4
Homo sapiens [3] = species: Homo sapiens; experiment: Selectivity ratio of Ki for human prostanoid IP receptor to Ki for human prostanoid EP4
[4] = target: T1, Prostaglandin E2 receptor EP4 subtype; experiment: Antagonist activity at human prostanoid EP4 receptor expressed in HEK293 cells assessed as inhibition of PGE2-induced cAMP accumulation by scintillation proximity assay; format: functional, cell-based
In short: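 HEK293 cells expressing EP4 receptors. Antagonism is read as inhibition of PGE2-evoked rise in intracellular cAMP, reported as IC50. Agonism is read as cAMP elevation in the same cells without PGE2, reported as EC50.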

Homo sapiens [5] = species: Homo sapiens; experiment: Selectivity ratio of Ki for human prostanoid EP2 receptor to Ki for human prostanoid EP4
Homo sapiens [6] = species: Homo sapiens; experiment: Selectivity ratio of Ki for human prostanoid EP1 receptor to Ki for human prostanoid EP4
Homo sapiens [7] = species: Homo sapiens; experiment: Selectivity ratio of Ki for human prostanoid FP receptor to Ki for human prostanoid EP4
Homo sapiens [8] = species: Homo sapiens; experiment: Selectivity ratio of Ki for human prostanoid EP3 receptor to Ki for human prostanoid EP4
Homo sapiens [9] = species: Homo sapiens; experiment: Selectivity ratio of Ki for human prostanoid DP receptor to Ki for human prostanoid EP4
[10] = Bioavailability in rat at 20 mg/kg, po and 5 mg/kg, iv; format: ADME, organism-based; settings: in vivo
In short: (§1)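 Rat pharmacokinetics with potassium salts, given 20 mg/kg orally in 0.5% methocel and 5 mg/kg intravenously in 60% PEG 200. Half-life, oral bioavailability and clearance derived from these dosings.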

[11] = Clearance in rat at 20 mg/kg, po and 5 mg/kg, iv; format: ADME, organism-based; settings: in vivo; in short: as §1
[12] = Half life in rat at 20 mg/kg, po and 5 mg/kg, iv; format: ADME, organism-based; settings: in vivo; in short: as §1
[13] = target: T1, Prostaglandin E2 receptor EP4 subtype; experiment: Agonist activity at human prostanoid EP4 receptor expressed in HEK293 cells assessed as cAMP accumulation by scintillation proximity assay

T1 sequence (P35408 whole entry): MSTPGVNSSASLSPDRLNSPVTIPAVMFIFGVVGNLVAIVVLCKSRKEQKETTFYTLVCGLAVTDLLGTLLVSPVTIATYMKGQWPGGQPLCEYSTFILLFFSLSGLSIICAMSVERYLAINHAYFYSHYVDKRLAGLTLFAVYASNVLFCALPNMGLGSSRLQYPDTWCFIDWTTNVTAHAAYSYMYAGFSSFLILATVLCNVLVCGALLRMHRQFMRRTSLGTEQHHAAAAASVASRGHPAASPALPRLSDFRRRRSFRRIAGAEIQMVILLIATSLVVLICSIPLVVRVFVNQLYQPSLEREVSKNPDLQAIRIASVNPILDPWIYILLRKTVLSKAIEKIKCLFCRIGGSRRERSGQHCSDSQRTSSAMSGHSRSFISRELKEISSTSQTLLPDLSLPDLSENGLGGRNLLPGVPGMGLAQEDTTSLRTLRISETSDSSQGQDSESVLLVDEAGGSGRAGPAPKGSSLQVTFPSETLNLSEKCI

Ki [1] [nM] | Ratio Ki (Homo sapiens [2]) | Ratio Ki (Homo sapiens [3]) | IC50 [4] [nM] | Ratio Ki (Homo sapiens [5]) | Ratio Ki (Homo sapiens [6]) | Ratio Ki (Homo sapiens [7]) | Ratio Ki (Homo sapiens [8]) | Ratio Ki (Homo sapiens [9]) | bioavailability [10] [%] | clearance [11] [mL/min/kg] | half-life [12] [min] | EC50 [13] [nM] | SMILES
0.44 | > 1000 | > 1000 | 0.92 | > 1000 | > 1000 | > 1000 | > 1000 | > 1000 | 102 | 9 | 282 |  | C[C@H](NC(=O)c1cccc2c1N(Cc1ccc(Cl)cc1)CC2)c1ccc(C(=O)O)cc1
14 | > 1000 | > 1000 | 114 | > 692 | > 1000 | > 1000 | > 1000 | > 281 |  |  |  |  | C[C@H](NC(=O)c1cccc2c1N(Cc1ccc(C(C)(C)C)cc1)CC2)c1ccc(C(=O)O)cc1
0.66 | > 1000 | > 1000 | 3 | 153 | > 1000 | > 1000 | > 1000 | 504 |  |  |  |  | C[C@H](NC(=O)c1cc(C(F)(F)F)cc2c1N(Cc1ccc(C(F)(F)F)cc1)CC2)c1ccc(C(=O)O)cc1
0.37 | > 1000 | > 1000 | 2.1 | > 1000 | > 1000 | > 1000 | > 1000 | > 1000 |  |  |  |  | C[C@H](NC(=O)c1cc(F)cc2c1N(Cc1ccc(C(F)(F)F)cc1)CC2)c1ccc(C(=O)O)cc1
1.5 | > 1000 | > 1000 | 2.8 | 687 | > 1000 | > 1000 | > 1000 | 880 |  |  |  |  | C[C@H](NC(=O)c1cccc2c1N(Cc1ccc(OC(F)(F)F)cc1)CC2)c1ccc(C(=O)O)cc1
0.78 | > 1000 | > 1000 | 5.8 | > 1000 | > 1000 | > 1000 | > 1000 | > 1000 |  |  |  |  | Cc1ccc(CN2CCc3cccc(C(=O)N[C@@H](C)c4ccc(C(=O)O)cc4)c32)cc1
6.7 | > 1000 | > 1000 | 4.7 | 795 | > 1000 | > 1000 | > 1000 | 88 |  |  |  |  | C[C@H](NC(=O)c1cccc2c1N(Cc1ccc(C(F)(F)F)cc1Br)CC2)c1ccc(C(=O)O)cc1
3.1 | > 1000 | > 1000 | 7.3 | 603 | > 1000 | > 1000 | > 1000 | 916 |  |  |  |  | C[C@H](NC(=O)c1cccc2c1N(Cc1ccc(C#N)cc1)CC2)c1ccc(C(=O)O)cc1
0.34 | > 1000 | > 1000 | 1.1 | 338 | > 1000 | > 1000 | > 1000 | 241 | 73 | 12 | 288 |  | C[C@H](NC(=O)c1cccc2c1N(Cc1ccc(Cl)c(Cl)c1)CC2)c1ccc(C(=O)O)cc1
1.8 | > 1000 | > 1000 | 6.2 | 488 | > 1000 | > 1000 | > 1000 | 907 |  |  |  |  | C[C@H](NC(=O)c1cccc2c1N(Cc1ccc(F)cc1)CC2)c1ccc(C(=O)O)cc1
0.4 | > 1000 | > 1000 | 2.2 | 647 | > 1000 | > 1000 | > 1000 | 670 |  |  |  |  | C[C@H](NC(=O)c1cc(Cl)cc2c1N(Cc1ccc(C(F)(F)F)cc1)CC2)c1ccc(C(=O)O)cc1
54 | > 1000 | > 1000 |  | > 179 | > 1000 | > 1000 | > 1000 | > 73 |  |  |  |  | C[C@H](NC(=O)c1cccc2c1N(Cc1ccc(C(=O)O)cc1)CC2)c1ccc(C(=O)O)cc1

Further lines, the compound ahead of its results:

SMILES | Ki [1] [nM] | Ratio Ki (Homo sapiens [2]) | Ratio Ki (Homo sapiens [3]) | IC50 [4] [nM] | Ratio Ki (Homo sapiens [5]) | Ratio Ki (Homo sapiens [6]) | Ratio Ki (Homo sapiens [7]) | Ratio Ki (Homo sapiens [8]) | Ratio Ki (Homo sapiens [9]) | bioavailability [10] [%] | clearance [11] [mL/min/kg] | half-life [12] [min] | EC50 [13] [nM]
C[C@H](NC(=O)c1cccc2c1N(Cc1ccc(C(N)=O)cc1)CC2)c1ccc(C(=O)O)cc1 | 30 | > 1000 | > 1000 | 73 | > 1000 | > 1000 | > 1000 | > 1000 | > 1000 |  |  |  | 
C[C@H](NC(=O)c1cccc2c1N(Cc1ccc(C(F)(F)F)cc1)CC2)c1ccc(-c2nnn[nH]2)cc1 | 1 |  |  | 3.5 |  |  |  |  |  | 54 | 28 | 156 | 
C[C@H](NC(=O)c1cccc2c1N(Cc1ccc(C(F)(F)F)cc1)CC2)c1ccc(-c2nn[nH]n2)cc1 |  | > 1000 | > 1000 |  | > 1000 | > 1000 | > 1000 | > 1000 | > 1000 |  |  |  | 
C[C@H](NC(=O)c1cccc2c1N(Cc1cc(Br)cc(Br)c1)CC2)c1ccc(C(=O)O)cc1 | 0.33 | > 1000 | > 1000 | > 10000 | 151 | > 1000 | > 1000 | > 1000 | 209 |  |  |  | 0.36
C[C@H](NC(=O)c1cccc2c1N(Cc1cccnc1)CC2)c1ccc(C(=O)O)cc1 | 76 | > 1000 | > 1000 | 258 | > 127 | > 1000 | > 1000 | > 1000 | > 50 |  |  |  | 
C[C@H](NC(=O)c1cccc2c1N(Cc1ccc(-c3ccccc3)cc1)CC2)c1ccc(C(=O)O)cc1 | 0.28 | > 1000 | > 1000 | 1.3 | 139 | > 1000 | > 1000 | > 1000 | 57 |  |  |  | 
C[C@H](NC(=O)c1cccc2c1N(Cc1cccc(C#N)c1)CC2)c1ccc(C(=O)O)cc1 | 7.5 | > 1000 | > 1000 | 212 | 582 | > 1000 | > 1000 | > 1000 | > 1000 |  |  |  | 
C[C@H](NC(=O)c1cccc2c1N(Cc1cccc(C(N)=O)c1)CC2)c1ccc(C(=O)O)cc1 | 30 | > 1000 | > 1000 | 72 | 582 | > 1000 | > 1000 | > 1000 | 461 |  |  |  | 
C[C@H](NC(=O)c1cccc2ccn(Cc3cccc(Cl)c3)c12)c1ccc(C(=O)O)cc1 |  | > 1000 | > 1000 | 6 | > 1000 | > 1000 | > 1000 | > 1000 | 16 |  |  |  | 
C[C@H](NC(=O)c1cccc2c1N(Cc1ccc(Cl)cc1Br)CC2)c1ccc(C(=O)O)cc1 | 2.3 | > 1000 | > 1000 | 8.3 | > 1000 | > 1000 | > 1000 | > 1000 | 114 |  |  |  | 
